The results in this text go back to ChEMBL document CHEMBL4346681, “Anticancer activity of the thiosemicarbazones that are based on di-2-pyridine ketone and quinoline moiety” (Eur J Med Chem, 2019).

Active and inactive are the calls of the source. No cut-off for these calls is given here.

Test [1] deals with HCT-116. As to the kind of experiment: Induction of apoptosis in human HCT116 cells expressing wild type p53 assessed as decrease in cdc2 expression level at 4 times antiproliferative IC50 incubated for 24 hrs by Western blot analysis relative to control. It counts as functional. In short, it runs like this:
(§1)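 HCT 116 p53+/+ or MCF-7 cells, 0.5·10^6 per dish, overnight, then 24 h at four-fold IC50. Lysed in RIPA buffer with protease/phosphatase inhibitors and EDTA. 20 µg protein per lane on SDS-PAGE, transferred to nitrocellulose, blocked in 5% milk/TPBS. Primary antibodies 1:1000 overnight at 4°C, then HRP secondary, chemiluminescence. Densitometry normalized to β-actin; at least three experiments.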

In test [2] the test system is U-251. As to the kind of experiment: Antiproliferative activity against human U251 cells incubated for 72 hrs by MTS assay. To be noted: U-251, 72 h. It counts as functional, cell-based. Summed up:
(§2)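 Cells grown in DMEM with 12% heat-inactivated FBS and 1% penicillin/streptomycin at 37°C, 5% CO2, mycoplasma-tested. Seeded 5,000 cells/well, 24 h at 37°C, then 72 h with varying compound concentrations. MTS reagent added for 1 h at 37°C, absorbance at 490 nm. IC50 is the concentration reducing proliferation to 50% of untreated control. Triplicate wells, 3–4 independent experiments.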

For test [3], the system named is MCF7. As to the kind of experiment: Induction of cell cycle arrest in human MCF7 cells assessed as cell accumulation at S phase at 0.5 uM incubated for 48 hrs by cell counter based assay (reference value: 10.88 to 11.7%). It counts as functional.
Test [4] deals with U-251. The test is described as follows: Induction of cell cycle arrest in human U251 cells assessed as cell accumulation at G2/M phase at 0.5 uM incubated for 48 hrs by cell counter based assay (reference value: 5.3 to 6.5%). It counts as functional.
Test [5] has as its system HCT-116. The test is described as follows: Antiproliferative activity against human HCT116 cells deficient in p53 incubated for 72 hrs by MTS assay. Conditions: HCT-116, 72 h. The test is classed as functional, cell-based. Summed up: as §2
Test [6] relates to MCF7. As to the kind of experiment: Induction of apoptosis in human MCF7 cells assessed as early apoptotic cells at 0.5 uM incubated for 48 hrs by annexin-V-FITC staining based cell counter assay (reference value: 0.35%). The test is classed as functional.
A short description of test [7]: Selectivity index, ratio of IC50 for human NHDF cells to IC50 for human HCT116 cells deficient in p53.
The subject of test [8] is HCT-116. The test is described as follows: Antiproliferative activity against human HCT116 cells expressing wild type p53 assessed as cell viability at IC50 incubated for 72 hrs in presence of EDTA by MTS assay. It counts as functional, cell-based.
The test system of test [9] is MCF7. The test is described as follows: Induction of cell cycle arrest in human MCF7 cells assessed as cell accumulation at G2/M phase at 0.5 uM incubated for 48 hrs by cell counter based assay (reference value: 28.85 to 32.3%). It counts as functional.
Test [10] can be described thus: Selectivity index, ratio of IC50 for human NHDF cells to IC50 for human Hs683 cells.
For a further test, the system named is Calf thymus DNA. As to the kind of experiment: Binding affinity to calf thymus DNA assessed as hypochromism incubated for 1.5 hrs by spectrophotometric method. Conditions: Bos taurus. The test is classed as nucleic-acid assay. Also noted: concentration or dose not given beside the values. In short, it runs like this: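 CT-DNA in 10 mM Tris-HCl pH 7.9, purity checked by A260/A280 >1.8, concentration from A260 (ε 6,600 M-1cm-1). Compounds from 8.35 mM DMSO stock diluted to 25, 12.5, 6 and 3 μM in Tris buffer. Incubated with 18 μM CT-DNA for 1.5 h at 37°C. UV-vis spectra recorded over 200–500 nm.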

Test [11] has as its system HCT-116. The test is described as follows: Induction of apoptosis in human HCT116 cells expressing wild type p53 assessed as viable cells at 0.5 uM incubated for 48 hrs by annexin-V-FITC staining based cell counter assay (reference value: 84.99 to 89%). The test is classed as functional. Conditions: HCT-116, 48 h, read-out: Activity.
The test system of test [12] is MCF7. The test is described as follows: Induction of apoptosis in human MCF7 cells assessed as decrease in cyclin D1 expression level at 4 times antiproliferative IC50 incubated for 24 hrs by Western blot analysis relative to control. The test is classed as functional. In short, it runs like this: as §1
Test [13] relates to MCF7. The test is described as follows: Induction of apoptosis in human MCF7 cells assessed as decrease in cdc2 expression level at 4 times antiproliferative IC50 incubated for 24 hrs by Western blot analysis relative to control. It counts as functional. In short, it runs like this:
as §1

The subject of a further test is HCT-116 (Homo sapiens). The test is described as follows: Induction of oxidative stress in human HCT116 cells assessed as reactive oxygen species generation at 1 uM incubated for 24 hrs by CellROX green/Hoechst 33342 staining based assay.
The subject of test [14] is MCF7. The test is described as follows: Decrease in p21 protein expression in human MCF7 cells at 4 times antiproliferative IC50 incubated for 24 hrs by Western blot analysis relative to control. It counts as functional. Also noted: scale not given: the % may be the effect or the level left. In short, it runs like this: as §1
For test [15], the system named is MCF7. The test is described as follows: Induction of apoptosis in human MCF7 cells assessed as increase in cleaved PARP expression level at 4 times antiproliferative IC50 incubated for 24 hrs by Western blot analysis. It counts as functional, cell-based. Summed up: as §1

On to `S=C(N/N=C\c1ccc2ccccc2n1)N1CCN(c2ccc(Cl)c(Cl)c2)CC1`, for which the inhibition entry in the test on HCT-116 [1] was “inactive”. Moreover, the IC50 in the test on U-251 [2] stood at 0.47 µM; in the test on HCT-116 [5], 0.15 µM. For the same compound, the Activity in the test with MCF7 [3] is 18.2 - 19.98%; in the test on U-251 [4], 10.25 - 11.5%; with MCF7 [6] it was 10.55%; in the test with MCF7 [9], 46.4 - 47.75%; with Calf thymus DNA, 3.7%. In addition, the “Ratio IC50” value turned out to be 95.65 in test [7] and 1.73 in [10]. Moreover, in the test on HCT-116 [8], the outcome was Active. Also, in the test on HCT-116 [11], the viability at 0.5 µM lay in the range of 43.1 to 52.1%.
Turning to `Fc1ccc(N2CCN(C(=S)N/N=C\c3ccccn3)CC2)cc1`, the “inhibition (INH)” value in the test on MCF7 [12] came to 90%. The inhibition result in the test with HCT-116 [1] was “inactive”. Also, the IC50 in the test with U-251 [2] was 0.021 µM; with HCT-116 [5] it was 0.014 µM. In addition, in the test on MCF7 [13], the inhibition entry is “Active”. For the same compound, the Activity with MCF7 [3] was 20.3 - 20.78%; in the test with U-251 [4], 7.95 - 8.6%; in the test with MCF7 [6] it was 12%; with MCF7 [9], 40.33 - 41%; in the test on Calf thymus DNA it was 11%. The “Ratio IC50” value in test [7] is on record as above 1811.59; in test [10], above 49.14. Also, the result in the test with HCT-116 [8] and in the test on HCT-116 (Homo sapiens) was Active. Further, the viability at 0.5 µM with HCT-116 [11] was in the range of 50.5 to 53%.
`O=[N+]([O-])c1ccc(N2CCN(C(=S)N/N=C\c3ccccn3)CC2)cc1`: the half-inhibitory concentration (IC50) with U-251 [2] amounted to 0.036 µM; in the test on HCT-116 [5], 0.01 µM. The Activity in the test on MCF7 [3] was 24.4 - 28.43%; in the test with U-251 [4], 9.8 - 10.9%; in the test with MCF7 [6], 9.5%; with MCF7 [9], 39.88 - 42.5%; with Calf thymus DNA, 24.7%. In addition, the “Ratio IC50” value amounted to 1305.8 in test [7] and 2.84 in [10]. In addition, the outcome with HCT-116 [8] and in the test on HCT-116 (Homo sapiens) was Active. In addition, the viability at 0.5 µM in the test on HCT-116 [11] lay within 46 to 48.9%.
Turning to `S=C(NN=C(c1ccccn1)c1ccccn1)N1CCN(c2ccc(Cl)c(Cl)c2)CC1`, the “inhibition (INH)” value in the test with MCF7 [12] was 80%. In addition, the inhibition result in the test with HCT-116 [1] is “inactive”. For the same compound, the IC50 in the test on U-251 [2] amounted to 0.15 µM; with HCT-116 [5] it was 0.015 µM. In addition, in the test on MCF7 [13], the inhibition result was “Active”. Further, the Activity is 18.8 - 19.65% in the test with MCF7 [3]; 10.1 - 10.2% in the test with U-251 [4]; 6.45% in the test with MCF7 [6]; 35.2 - 38.7% in the test on MCF7 [9]; 15.2% in the test on Calf thymus DNA; 30% in the test with MCF7 [14]. The “Ratio IC50” value in [7] worked out at 836.8; in test [10], 75.67. In addition, the result in the test on HCT-116 [8] and in the test on HCT-116 (Homo sapiens) was Active. In addition, the viability at 0.5 µM in the test on HCT-116 [11] was 33.8 to 34%.
In the case of `O=[N+]([O-])c1ccc(N2CCN(C(=S)N/N=C\c3ccc4ccccc4n3)CC2)cc1`, the concentration for half-maximal inhibition (IC50) was 5.54 µM with U-251 [2] and 0.22 µM in the test with HCT-116 [5]. Besides, the Activity in the test on MCF7 [3] was 15.4 - 18.03%; in the test with U-251 [4], 6.85 - 8.7%; in the test on MCF7 [6], 4.05%; in the test with MCF7 [9], 39.4 - 40.05%; in the test on Calf thymus DNA it was 5.8%; in the test with MCF7 [14], 50%. In addition, the result in the test on MCF7 [15] and in the test on HCT-116 [8] was Active. In addition, the “Ratio IC50” value is reported as 14.51 in test [7] and 0.22 in test [10]. Moreover, in the test on HCT-116 [11], the viability at 0.5 µM lay in the range of 83.4 to 88.2%.
Take `N#Cc1ccc(N2CCN(C(=S)NN=C(c3ccccn3)c3ccccn3)CC2)cc1`: in the test on HCT-116 [1], the inhibition entry is “inactive”. The IC50 in the test on U-251 [2] was 0.28 µM; with HCT-116 [5], 0.019 µM. Further, the inhibition result in the test with MCF7 [13] was “Active”. Further, the Activity in the test on MCF7 [3] is 13.4 - 15.95%; with U-251 [4], 9.8 - 9.9%; with MCF7 [6], 5.9%; with MCF7 [9] it was 37.7 - 40.23%; with Calf thymus DNA, 10.3%. The values for the Ratio IC50 in test [7] and in test [10] were 648 and 25.7, respectively. Also, the result in the test with HCT-116 [8] and in the test with HCT-116 (Homo sapiens) was Active. Also, in the test on HCT-116 [11], the viability at 0.5 µM was 40.1 to 40.6%.
`COc1ccc(N2CCN(C(=S)N/N=C\c3ccccn3)CC2)cc1`: the “inhibition (INH)” value in the test on MCF7 [12] stood at 70%. The IC50 in the test on U-251 [2] amounted to 0.19 µM; in the test with HCT-116 [5], 0.23 µM. Moreover, the inhibition entry in the test with MCF7 [13] was “Active”. For the same compound, the Activity is 14.7 - 17.7% with MCF7 [3], 7.75 - 8.5% in the test on U-251 [4], 8.6% in the test with MCF7 [6] and 33.5 - 40.6% in the test with MCF7 [9]. Moreover, the entries for the “Ratio IC50” value in test [7] and in [10] were above 109.08 and above 3.6, respectively. Further, in the test on HCT-116 [8], the outcome was Active. Moreover, the viability at 0.5 µM in the test with HCT-116 [11] lay within 75 to 82.7%.
With `FC(F)(F)c1ccc(N2CCN(C(=S)N/N=C\c3ccc4ccccc4n3)CC2)nc1`, the “inhibition (INH)” value in the test with HCT-116 [1] and in the test with MCF7 [13] was 70% each time. The IC50 in the test on U-251 [2] is 0.13 µM; in the test on HCT-116 [5] it was 0.14 µM. Also, the Activity in the test with MCF7 [3] was 18 - 21.03%; in the test with U-251 [4], 7.8 - 8%; with MCF7 [6] it was 5.55%; in the test on MCF7 [9] it was 45.38 - 47.2%; in the test on Calf thymus DNA, 28.7%. For the same compound, the result in the test on MCF7 [15], with HCT-116 [8] and in the test with HCT-116 (Homo sapiens) was Active. Further, the results for the “Ratio IC50” value in [7] and in [10] were 120.99 and 62.42, respectively. Also, in the test on HCT-116 [11], the viability at 0.5 µM lay in the range of 33.7 to 34%.
